# According to ChEMBL document CHEMBL4689842, “EUbOPEN Chemogenomics Library wave 1” (2021):
# Test system: U2OS
# Test: Multiplex assay against U2OS
# Format: toxicity, cell-based
# Conditions: human
# Summary of the method: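 Imaging took place on a CQ1 microscope at 37°C and 5% CO2 once compound had been added to live cells stained at seeding with Hoechst33342, BioTracker Green Microtubule Cytoskeleton Dye, MitoTracker Red and Annexin V Alexa Fluor 680. CellPathfinder machine-learning gating classed cells as Hoechst high-intensity objects or normal cells, classed normal cells as having healthy, pyknosed or fragmented nuclei, and classed pyknosed cells as mitotic or apoptotic. Tubulin, mitochondrial-mass and membrane-permeability phenotypes are per cents of the healthy-nucleus cells.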
# [1] = 12 h, 1 µM, compound concentration 1 uM, replicate 1
# [2] = 12 h, 1 µM, compound concentration 1 uM, replicate 2
# [3] = 12 h, 10 µM, compound concentration 10 uM, replicate 1
# [4] = 12 h, 10 µM, compound concentration 10 uM, replicate 2
# [5] = 24 h, 1 µM, compound concentration 1 uM, replicate 1
# [6] = 24 h, 1 µM, compound concentration 1 uM, replicate 2
# [7] = 24 h, 10 µM, compound concentration 10 uM, replicate 1
# [8] = 24 h, 10 µM, compound concentration 10 uM, replicate 2
smiles,measurement,setting,value
Cc1c(Nc2ccc(S(=O)(=O)N3CCN(C)CC3)cc2F)nc2ccc(Nc3cnn(C4CC4)c3)cn2c1=O,Population Apoptotic (%),[1],50%
same,Population Fragmented Nuclei (%),[1],7%
same,Population Healthy Nuclei (%),[1],81%
same,Population Hoechst High Intensity Objects (%),[1],3%
same,Population Membrane Permeable-Phenotype (%),[1],58%
same,Population Mitochondria Different-Phenotype (%),[1],9%
same,Population Mitotic Cells (%),[1],50%
same,Population Normal (%),[1],96%
same,Population Pyknosed Nuclei (%),[1],11%
same,Population Tubulin-Different-Phenotype (%),[1],53%
same,Total Cell Count,[1],194
same,Population Apoptotic (%),[2],0%
same,Population Fragmented Nuclei (%),[2],3%
same,Population Healthy Nuclei (%),[2],93%
same,Population Hoechst High Intensity Objects (%),[2],6%
same,Population Membrane Permeable-Phenotype (%),[2],40%
same,Population Mitochondria Different-Phenotype (%),[2],18%
same,Population Mitotic Cells (%),[2],100%
same,Population Normal (%),[2],93%
same,Population Pyknosed Nuclei (%),[2],3%
same,Population Tubulin-Different-Phenotype (%),[2],34%
same,Total Cell Count,[2],124
same,Population Apoptotic (%),[3],27%
same,Population Fragmented Nuclei (%),[3],2%
same,Population Healthy Nuclei (%),[3],91%
same,Population Hoechst High Intensity Objects (%),[3],3%
same,Population Membrane Permeable-Phenotype (%),[3],7%
same,Population Mitochondria Different-Phenotype (%),[3],21%
same,Population Mitotic Cells (%),[3],72%
same,Population Normal (%),[3],96%
same,Population Pyknosed Nuclei (%),[3],5%
same,Total Cell Count,[3],459
same,Population Apoptotic (%),[4],37%
same,Population Fragmented Nuclei (%),[4],9%
same,Population Healthy Nuclei (%),[4],82%
same,Population Hoechst High Intensity Objects (%),[4],15%
same,Population Membrane Permeable-Phenotype (%),[4],9%
same,Population Mitochondria Different-Phenotype (%),[4],32%
same,Population Mitotic Cells (%),[4],62%
same,Population Normal (%),[4],84%
same,Population Pyknosed Nuclei (%),[4],7%
same,Population Tubulin-Different-Phenotype (%),[4],20%
same,Total Cell Count,[4],603
same,Population Apoptotic (%),[5],50%
same,Population Fragmented Nuclei (%),[5],10%
same,Population Healthy Nuclei (%),[5],80%
same,Population Hoechst High Intensity Objects (%),[5],1%
same,Population Membrane Permeable-Phenotype (%),[5],37%
same,Population Mitochondria Different-Phenotype (%),[5],15%
same,Population Mitotic Cells (%),[5],50%
same,Population Normal (%),[5],98%
same,Population Pyknosed Nuclei (%),[5],9%
same,Population Tubulin-Different-Phenotype (%),[5],33%
same,Total Cell Count,[5],275
same,Population Apoptotic (%),[6],42%
same,Population Fragmented Nuclei (%),[6],6%
same,Population Healthy Nuclei (%),[6],87%
same,Population Hoechst High Intensity Objects (%),[6],5%
same,Population Membrane Permeable-Phenotype (%),[6],19%
same,Population Mitochondria Different-Phenotype (%),[6],10%
same,Population Mitotic Cells (%),[6],57%
same,Population Normal (%),[6],94%
same,Population Pyknosed Nuclei (%),[6],6%
same,Population Tubulin-Different-Phenotype (%),[6],19%
same,Total Cell Count,[6],152
same,Population Apoptotic (%),[7],50%
same,Population Fragmented Nuclei (%),[7],3%
same,Population Healthy Nuclei (%),[7],91%
same,Population Hoechst High Intensity Objects (%),[7],2%
same,Population Membrane Permeable-Phenotype (%),[7],5%
same,Population Mitochondria Different-Phenotype (%),[7],15%
same,Population Mitotic Cells (%),[7],50%
same,Population Normal (%),[7],97%
same,Population Pyknosed Nuclei (%),[7],5%
same,Population Tubulin-Different-Phenotype (%),[7],26%
same,Total Cell Count,[7],480
same,Population Apoptotic (%),[8],30%
same,Population Fragmented Nuclei (%),[8],5%
same,Population Healthy Nuclei (%),[8],85%
same,Population Hoechst High Intensity Objects (%),[8],11%
same,Population Membrane Permeable-Phenotype (%),[8],10%
same,Population Mitochondria Different-Phenotype (%),[8],26%
same,Population Mitotic Cells (%),[8],69%
same,Population Normal (%),[8],88%
same,Population Pyknosed Nuclei (%),[8],9%
same,Population Tubulin-Different-Phenotype (%),[8],20%
same,Total Cell Count,[8],644
